# Key:
# Type in all cases: functional
# NCI-H23 = assay: Growth inhibition of human NCI-H23 cells assessed as cell growth at 10 uM incubated for 48 hrs by sulforhodamine B assay relative to control; conditions: NCI-H23, 48 h, read-out: Activity
# Outline: (§1)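 Run in the standard NCI 60-cell-line screen. Cells were exposed to drug for two days, and the read-out was sulforhodamine B staining. Compound was tested at a single final concentration of 10 µM in every line, and results are reported as growth percent.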
# NCI-H322M [1] = assay: Growth inhibition of human NCI-H322M cells incubated for 48 hrs by sulforhodamine B assay
# Outline: (§2)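 NCI 60-cell-line panel, standard protocol. Cells exposed to compound for two days, growth read by sulforhodamine B staining. Tested at five 10-fold dilutions, top concentration 100 µM, to give dose-response curves.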
# [2] = Growth inhibition of human SW620 cells assessed as cell growth at 10 uM incubated for 48 hrs by sulforhodamine B assay relative to control; conditions: SW-620, 48 h, read-out: Activity; outline: as §1
# CCRF-CEM [3] = assay: Growth inhibition of human CCRF-CEM cells assessed as cell growth at 10 uM incubated for 48 hrs by sulforhodamine B assay relative to control; conditions: read-out: Activity
# Outline: (§3)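 Single-dose screen in the NCI 60-cell-line panel at one final concentration of 10 µM. Two-day drug exposure with a sulforhodamine B endpoint. Values are growth percent for each cell line.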
# [4] = Growth inhibition of human RXF393 cells incubated for 48 hrs by sulforhodamine B assay; conditions: RXF 393, 48 h
# Outline: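 Run in the NCI 60-cell-line protocol, with 2-day drug exposure and sulforhodamine B read-out. Dose-response testing used five 10-fold dilutions starting from a high concentration of 100 µM.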
# NCI-H322M [5] = assay: Growth inhibition of human NCI-H322M cells assessed as cell growth at 10 uM incubated for 48 hrs by sulforhodamine B assay relative to control; conditions: read-out: Activity; outline: as §1
# SR = assay: Growth inhibition of human SR cells incubated for 48 hrs by sulforhodamine B assay
# Outline: (§4)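 Tested in the standard NCI 60-cell-line protocol with two-day drug exposure and a sulforhodamine B endpoint. Compounds were first screened at a single final concentration of 10 µM, reported as growth percent. They were then run as five 10-fold dilutions starting from a high concentration of 100 µM to give dose-response curves.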
# [6] = Growth inhibition of human RPMI8226 cells incubated for 48 hrs by sulforhodamine B assay; conditions: RPMI-8226, 48 h; outline: as §2
# [7] = Growth inhibition of human MOLT4 cells assessed as cell growth at 10 uM incubated for 48 hrs by sulforhodamine B assay relative to control; conditions: MOLT-4, 48 h, read-out: Activity; outline: as §1
# Malme-3M = assay: Growth inhibition of human MALME-3M cells incubated for 48 hrs by sulforhodamine B assay; outline: as §2
# [8] = Growth inhibition of human OVCAR4 cells assessed as cell growth at 10 uM incubated for 48 hrs by sulforhodamine B assay relative to control; conditions: OVCAR-4, 48 h, read-out: Activity; outline: as §1
# CCRF-CEM [9] = assay: Growth inhibition of human CCRF-CEM cells incubated for 48 hrs by sulforhodamine B assay; outline: as §2
# KM12 = assay: Growth inhibition of human KM12 cells incubated for 48 hrs by sulforhodamine B assay; conditions: KM12, 48 h; outline: as §2
# SK-MEL-5 = assay: Growth inhibition of human SK-MEL-5 cells incubated for 48 hrs by sulforhodamine B assay; conditions: SK-MEL-5, 48 h; outline: as §2
# [10] = Growth inhibition of human SF268 cells incubated for 48 hrs by sulforhodamine B assay; conditions: SF-268, 48 h; outline: as §2
# A498 = assay: Growth inhibition of human A498 cells assessed as cell growth at 10 uM incubated for 48 hrs by sulforhodamine B assay relative to control; conditions: A498, 48 h, read-out: Activity
# [11] = Growth inhibition of human SNB75 cells assessed as cell growth at 10 uM incubated for 48 hrs by sulforhodamine B assay relative to control; conditions: SNB-75, 48 h, read-out: Activity; outline: as §1
# [12] = Growth inhibition of human UACC62 cells incubated for 48 hrs by sulforhodamine B assay; conditions: UACC-62, 48 h; outline: as §4
# [13] = Growth inhibition of human TK10 cells incubated for 48 hrs by sulforhodamine B assay; conditions: TK-10, 48 h; outline: as §4
# [14] = Growth inhibition of human OVCAR4 cells incubated for 48 hrs by sulforhodamine B assay; conditions: OVCAR-4, 48 h; outline: as §2
# [15] = Growth inhibition of human HOP62 cells assessed as cell growth at 10 uM incubated for 48 hrs by sulforhodamine B assay relative to control; conditions: HOP-62, 48 h, read-out: Activity; outline: as §1
# [16] = Growth inhibition of human Caki1 cells incubated for 48 hrs by sulforhodamine B assay; conditions: CAKI-1, 48 h; outline: as §2
# [17] = Growth inhibition of human UACC257 cells assessed as cell growth at 10 uM incubated for 48 hrs by sulforhodamine B assay relative to control; conditions: UACC-257, 48 h, read-out: Activity
# Outline: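 NCI 60-cell line standard protocol, one-dose screen: single final concentration 10 µM, 2-day drug exposure, sulforhodamine B (SRB) endpoint; read-out is growth percent relative to untreated control.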
# [18] = Growth inhibition of human HL-60(TB) cells assessed as cell growth at 10 uM incubated for 48 hrs by sulforhodamine B assay relative to control; conditions: HL-60, 48 h, read-out: Activity; outline: as §3
# ACHN = assay: Growth inhibition of human ACHN cells assessed as cell growth at 10 uM incubated for 48 hrs by sulforhodamine B assay relative to control; conditions: read-out: Activity; outline: as §1
# NCI-H460 = assay: Growth inhibition of human NCI-H460 cells incubated for 48 hrs by sulforhodamine B assay; conditions: NCI-H460, 48 h; outline: as §2
# K562 = assay: Growth inhibition of human K562 cells incubated for 48 hrs by sulforhodamine B assay; conditions: K562, 48 h; outline: as §2
# [19] = Growth inhibition of human BT549 cells incubated for 48 hrs by sulforhodamine B assay; conditions: BT-549, 48 h; outline: as §2
# [20] = read-out: pLC50 (the source's name) (converted)
structure (smiles),measurement,setting,value
CC(C)[C@@]12C[C@@H](NC(=O)CO)[C@@](C)(O1)[C@@H]1CC[C@@H](C)[C@H]1[C@@H]2OC(=O)/C=C/C1CCCCC1,growth at 10 µM,NCI-H23,99.4%
same,GI50,NCI-H322M [1],> 44.7 µM
same,LC50,NCI-H322M [1],> 44.7 µM
same,TGI,NCI-H322M [1]; read-out: pTGI (converted),> 44.7 µM
same,growth at 10 µM,[2],102%
same,growth at 10 µM,CCRF-CEM [3],128%
same,GI50,[4],13.8 µM
same,CC50,[4]; [20],> 44.7 µM
same,TGI,[4]; read-out: pTGI (converted),> 44.7 µM
same,growth at 10 µM,NCI-H322M [5],97.7%
same,GI50,SR,> 44.7 µM
same,LC50,SR,> 44.7 µM
same,TGI,SR; read-out: pTGI (converted),> 44.7 µM
same,GI50,[6],> 44.7 µM
same,CC50,[6]; [20],> 44.7 µM
same,TGI,[6]; read-out: pTGI (converted),> 44.7 µM
same,growth at 10 µM,[7],98%
same,GI50,Malme-3M,> 44.7 µM
same,LC50,Malme-3M,> 44.7 µM
same,TGI,Malme-3M; read-out: pTGI (converted),> 44.7 µM
same,growth at 10 µM,[8],98.6%
same,GI50,CCRF-CEM [9],> 44.7 µM
same,CC50,CCRF-CEM [9]; [20],> 44.7 µM
same,TGI,CCRF-CEM [9]; read-out: pTGI (converted),> 44.7 µM
same,GI50,KM12,> 44.7 µM
same,LC50,KM12,> 44.7 µM
same,TGI,KM12; read-out: pTGI (converted),> 44.7 µM
same,GI50,SK-MEL-5,> 44.7 µM
same,LC50,SK-MEL-5,> 44.7 µM
same,TGI,SK-MEL-5; read-out: pTGI (converted),> 44.7 µM
same,GI50,[10],> 44.7 µM
same,"LC50 (lethal concentration, 50% net cell kill)",[10],> 44.7 µM
same,TGI,[10]; read-out: pTGI (converted),> 44.7 µM
same,growth at 10 µM,A498,41%
same,growth at 10 µM,[11],86.1%
same,GI50,[12],> 44.7 µM
same,"LC50 (lethal concentration, 50% net cell kill)",[12],> 44.7 µM
same,TGI,[12]; read-out: pTGI (converted),> 44.7 µM
same,GI50,[13],> 44.7 µM
same,CC50,[13]; [20],> 44.7 µM
same,TGI,[13]; read-out: pTGI (converted),> 44.7 µM
same,GI50,[14],> 44.7 µM
same,LC50 (concentration killing 50% of cells),[14],> 44.7 µM
same,TGI,[14]; read-out: pTGI (converted),> 44.7 µM
same,growth at 10 µM,[15],108%
same,GI50,[16],> 44.7 µM
same,LC50,[16],> 44.7 µM
same,TGI,[16]; read-out: pTGI (converted),> 44.7 µM
same,growth at 10 µM,[17],98.2%
same,growth at 10 µM,[18],111%
same,growth at 10 µM,ACHN,99.9%
same,GI50,NCI-H460,> 44.7 µM
same,CC50,NCI-H460; [20],> 44.7 µM
same,TGI,NCI-H460; read-out: pTGI (converted),> 44.7 µM
same,GI50,K562,> 44.7 µM
same,CC50,K562; [20],> 44.7 µM
same,TGI,K562; read-out: pTGI (converted),> 44.7 µM
same,GI50,[19],> 44.7 µM
same,CC50,[19]; [20],> 44.7 µM
same,TGI,[19]; read-out: pTGI (converted),> 44.7 µM

# Reference: ChEMBL document CHEMBL3804761, “Synthesis of a stable and orally bioavailable englerin analogue” (Bioorg Med Chem Lett, 2016)
